# Assay outcomes from PubChem BioAssay.
# This is a sample that favours compounds with a hit; in the whole collection about 3.7% have one here.
# CHOP UPR activ = activators of apoptotic CHOP UPR arm, primary screen, cell-based, CHO-CHOP luciferase reporter, luminescence, uHTS. UPR activation; percent of tunicamycin response over DMSO baseline. activation, % at 10 µM. actives 0.34% (n = 330,000). AID 449763, 2010;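 active = at 10 µM dose, activation of 40% or more, normalized to positive control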;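 also: 100% = tunicamycin at 10 µg/mL and 0% = DMSO alone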
#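 Dosing – one dose, 10 µM in 0.5% DMSO · System – CHO-CHOP cells, stable luciferase reporter of PERK-eIF2a-CHOP signalling · Input – 500 cells/well · Control set – tunicamycin 10 µg/mL final as positive, DMSO-only wells as negative · Timing – 6 h compound treatment, 37 °C · Measure – % activation vs tunicamycin · Technique – luminescence read with Steady-Glo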
# UPR XBP1 act = activators of adaptive XBP1 UPR arm, primary screen, cell-based, CHO-XBP1 luciferase reporter, luminescence, uHTS | IRE1-XBP1 UPR activation; percent of tunicamycin response, DMSO as zero | activation, % at 20 µM | actives 0.33% (n = 330,000) | AID 463104, 2010;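 active = versus positive control, 20 µM dose yields 30% or more activation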;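 also: 100% = tunicamycin at 10 µg/mL and 0% = DMSO only wells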
#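 Assay system: IRE1-XBP1 luciferase reporter CHO line. Input: 1000 cells/well. Buffer or medium: F12 with 10% serum. Doses: 20 µM, 1% DMSO. Times: overnight seeding at 37 °C, 6 h compound treatment at 37 °C. Technique: Steady-Glo luciferase glow luminescence, 10 min after reagent addition.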
# MDM2 E3 inh = MDM2-luciferase reporter signal enhancers, primary screen, MDM2 E3 ligase inhibitor project, cell-based, luminescence, 1536-well. signal enhancement, % at 5 µM. AID 1230, 2008. cell-based MDM2 ubiquitination luciferase reporter, 2 h; 0 = plate control, 100 = twice control, blank-subtracted. actives 0.11% (n = 210,000);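 active = signal enhancement of 30% or more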;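 also: luminescence tracks abundance of the self-degrading MDM2-luciferase fusion protein; higher signal means inhibition of MDM2 E3 ligase activity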
#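 Assay system: stable mammalian line carrying autodegrading MDM2–luciferase fusion reporter; amount: 2000 cells seeded into each well; buffer or medium: DMEM; benchmarks: plate control and blank wells; signal: luciferase luminescence; timing: 2 h compound exposure at 37 °C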
# Beta2AR agonist = beta2AR agonists driving receptor internalization, primary screen, cell-based, FAP fluorogen, flow cytometry; actives 0.43% (n = 340,000); Beta-2 adrenergic receptor (Homo sapiens), P07550; response, % (concentration not given with the values); AID 504454, 2011; Am2.2-beta2AR cells;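 active = response above a set limit, near 3 SD of response in nonfluorescent compounds, cut at about 42% in these data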
# Dynein transport = inhibitors of GR-EGFP nuclear translocation, primary screen, dynein cargo transport inhibitor project, imaging, high-content, 3617.4 mouse cells; test concentration mostly 20 µM; stimulated with dexamethasone, 1 µM; active compounds read low; z-score, hits read low; actives 0.47% (n = 220,000); AID 1381, 2008;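 active = plate z-score of nuclear minus cytoplasmic receptor signal below a set negative limit, without overly bright fluorescence or cell loss, cut at about -3.5 in these data, passing the limit was not always enough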;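 also: z-score of nuclear minus cytoplasmic ring GR-EGFP intensity difference per well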
#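 Buffer or medium: Induction medium lacking tetracycline, stripped serum | Also added: Dexamethasone agonist, 1.0 µM final, for 30 min | Timing: 48 h induction, 1 h compound, 30 min dex at 37 °C | Detection: Formaldehyde fixation, Hoechst nuclear stain, 10x automated fluorescence imaging | Measure: Nuclear versus cytoplasmic GR-EGFP signal, averaged per well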
# Mdm2-MdmX inh = inhibitors of human Mdm2-MdmX association, primary screen, cell-based, luminescence, split luciferase, SaOS-2, uHTS; Protein Mdm4 (Homo sapiens) + E3 ubiquitin-protein ligase Mdm2 (Homo sapiens), …; SaOS-2 split-luciferase Mdm2/MdmX complementation; inhibition, % at 8 µM; actives 3% (n = 330,000);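 active = inhibition of at least 50% at 8 µM in the primary screen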
# Target sequence (O15151 whole entry, looked up): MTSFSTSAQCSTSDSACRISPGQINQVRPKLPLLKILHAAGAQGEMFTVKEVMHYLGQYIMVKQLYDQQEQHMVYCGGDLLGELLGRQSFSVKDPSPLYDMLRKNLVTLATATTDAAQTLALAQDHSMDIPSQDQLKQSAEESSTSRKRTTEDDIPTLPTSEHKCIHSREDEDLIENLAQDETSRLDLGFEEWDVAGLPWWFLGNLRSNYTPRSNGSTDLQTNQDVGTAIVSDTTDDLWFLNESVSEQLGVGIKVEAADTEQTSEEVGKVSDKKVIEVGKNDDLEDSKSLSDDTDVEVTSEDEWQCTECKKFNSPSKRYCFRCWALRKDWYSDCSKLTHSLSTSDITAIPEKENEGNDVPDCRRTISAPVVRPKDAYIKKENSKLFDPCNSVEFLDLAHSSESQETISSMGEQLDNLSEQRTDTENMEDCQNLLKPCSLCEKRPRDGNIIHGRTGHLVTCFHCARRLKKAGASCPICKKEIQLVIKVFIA
# Target sequence (Q00987 whole entry, looked up): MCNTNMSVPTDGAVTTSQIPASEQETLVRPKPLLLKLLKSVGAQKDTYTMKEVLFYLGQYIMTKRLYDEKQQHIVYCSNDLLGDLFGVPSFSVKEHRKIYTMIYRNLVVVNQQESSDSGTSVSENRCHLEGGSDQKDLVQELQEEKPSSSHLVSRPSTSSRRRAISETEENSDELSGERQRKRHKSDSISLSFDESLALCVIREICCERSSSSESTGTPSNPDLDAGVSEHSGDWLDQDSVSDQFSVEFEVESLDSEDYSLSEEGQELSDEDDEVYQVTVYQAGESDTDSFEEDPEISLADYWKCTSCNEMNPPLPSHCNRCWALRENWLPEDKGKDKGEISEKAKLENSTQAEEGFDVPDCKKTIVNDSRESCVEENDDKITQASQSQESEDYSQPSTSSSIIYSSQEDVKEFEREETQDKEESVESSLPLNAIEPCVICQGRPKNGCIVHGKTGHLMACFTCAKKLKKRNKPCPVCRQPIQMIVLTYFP
# Mdm2-MdmX conf = Mdm2-MdmX complex disruptors, retested hits, confirmation, luminescence, single concentration. shares compounds with Mdm2-MdmX inh. Mdm2-MdmX binding, luminescent assay. inhibition, % at 8 µM. actives 55% (n = 10,000). AID 489028, 2010; in the data active = inhibition above about 40%
# Full FLuc ctr = full-length luciferase signal inhibition, confirmation, counter-screen for Mdm2/MdmX interaction inhibitor project, cell-based, single concentration, SaOS-2 | shares compounds with Mdm2-MdmX inh | inhibition, % at 8 µM | SaOS-2 full-length luciferase counterscreen, luminescence | actives 77% (n = 6,200) | AID 504607, 2011;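 active = mean inhibition at 8 µM reaching about 37%, which flags the compound as non-specific, limit read from the data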;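 also: p53-null SaOS-2 cells with luciferase driven by a doxycycline-inducible promoter; compound on cells about two nights before reading with doxycycline added after day one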
# The depositor's hits bear a star; / = no result given.
SMILES,CHOP UPR activ,UPR XBP1 act,MDM2 E3 inh,Beta2AR agonist,Dynein transport,Mdm2-MdmX inh,Mdm2-MdmX conf,Full FLuc ctr
COc1ccc(OCC(=O)Nc2nc3c(s2)CCCC3)cc1,3.0,-3.7,/,-9.7,/,10.5,/,/
Oc1ccccc1/C=N/Nc1nccnc1Cl,-1.3,0.3,-30.8,0.5,0.291,70.9*,64.6*,30.8
Cn1nc(-c2ccccc2)c(CSc2ccccc2Cl)c1Cl,0.3,3.8,-16.4,-129.4,0.419,52.6*,64.6*,55.9*
COc1cc(/C=C/C(=O)c2ccc(NS(=O)(=O)c3ccc(C)cc3)cc2)cc(OC)c1O,/,/,-1.3,-15.4,-1.24,/,/,/
CN(c1ccccc1)S(=O)(=O)c1cccc(C(=O)OCC(=O)Nc2ccc(C(N)=O)cc2)c1,-2.3,-2.6,/,-5.9,/,25.4,/,/
COc1ccc(N2CCN(c3ccc(NC(=O)NN)cc3)CC2)cc1,1.5,-1.8,/,10.8,/,19.0,/,/
O=C(Cn1ncc(Cl)c(Cl)c1=O)Nc1ccc2c(c1)OCO2,38.9,-2.0,/,12.4,/,100.3*,82.8*,57.2*
CCCCN(CCCC)S(=O)(=O)c1ccc(C(=O)Nc2nnc(COC)o2)cc1,5.2,0.1,6.5,-5.5,-1.62,59.5*,21.7,/
COCCn1c(SCC(=O)Nc2ccc(C(N)=O)cc2)nc2c([nH]c3ccccc32)c1=O,0.2,3.3,/,-5.1,/,73.8*,34.5,51.5*
CCCn1c(=O)c(C(=O)NCC2CCCO2)c(O)c2ccccc21 (centres undefined),1.9,4.1,/,-1.0,-0.133,67.5*,11.3,/
Cc1ccc(S(=O)(=O)N2CCN(c3ccc(S(=O)(=O)N4CCOCC4)cn3)CC2)cc1,3.2,4.0,12.0,16.7,0.929,65.9*,-16.0,/
CCOc1ccc2nc(Nc3nc(CSc4nnnn4-c4ccccc4)cc(=O)[nH]3)nc(C)c2c1,1.2,-1.7,-14.1,5.5,-0.277,75.1*,15.6,/
Cc1csc2nc(O)c(C(=O)NCCC3=CCCCC3)c(=O)n12,-1.5,-2.3,/,0.1,/,38.7,/,/
Cc1ccc2nc(-c3cc(-c4ccccc4)no3)cn2c1,-4.8,-8.6,-73.5,1.8,-0.96,69.5*,21.9,/
CCCCC1C(=O)N(c2ccccc2)N(c2ccc(O)cc2)C1=O (centres undefined),-9.1,-12.2,/,60.8*,/,98.1*,36.4,8.2
COCCNC(=O)c1cc(-c2ccccn2)nc2ccc(S(=O)(=O)N3CCC(C)CC3)cc12,1.8,-0.6,/,0.0,/,-11.3,/,/
CCOc1cc(CNC2CCCC2)cc(Cl)c1OCc1ccccc1,0.0,6.2,-3.1,11.7,2.33,51.9*,26.1,/
CCCCCCOc1ccc(/C(C)=N/NC2=NCCN2)cc1,6.9,12.7,/,38.3,/,90.2*,31.1,/
COc1cccc(CNC(=O)CCNS(=O)(=O)c2ccc(C)cc2)c1,-1.2,2.5,/,-1.8,/,8.3,/,/
c1ccc(-c2cccc(-c3ccccn3)n2)nc1,-4.0,6.7,-13.5,2.1,-0.349,65.5*,78.7*,18.4
Nc1nc(C2CC2)c(Sc2sc(N)nc2C2CC2)s1,-0.8,-3.9,-19.1,0.8,0.0964,50.5*,38.4,119.5*
Cc1ccc(-c2cc(-c3ccccc3)no2)c(O)c1,/,/,-47.1,8.4,-0.165,/,/,/
CC1(C)OC(=O)N(NCc2ccccc2)C1(C)O (centres undefined),6.1,-1.9,/,6.5,/,-1.4,/,/
Cc1cc(C)n(Cc2ccc(NC(=O)c3nn(C)cc3[N+](=O)[O-])cc2)n1,-1.1,-1.7,-18.0,0.7,-1.34,71.2*,51.5*,59.3*
CCCCNC(=O)n1c(SC)nc2ccccc21,0.6,-2.7,/,-10.8,-0.871,3.7,/,/
SMILES,CHOP UPR activ,UPR XBP1 act,MDM2 E3 inh,Beta2AR agonist,Dynein transport,Mdm2-MdmX inh,Mdm2-MdmX conf,Full FLuc ctr
N=c1c2c(ncn1Cc1ccco1)Oc1cc(O)ccc1C2c1ccccc1 (centres undefined),-0.5,-3.5,-7.9,5.2,-0.629,33.4,/,/
Cc1ccc(CCC(=O)Nc2ncc(Cc3cccc(Cl)c3Cl)s2)o1,0.8,23.4,-5.6,16.2,0.314,68.9*,66.5*,76.5*
CCN(CC)c1ccc(/C=N\NC(=O)c2cccc3cc[nH]c23)cc1,8.1,19.7,-0.9,13.8,-0.326,50.2*,39.2,/
CN(C=O)c1ccc(CSc2ccccc2)cc1,/,/,/,-3.3,/,/,/,/
O=C(NN=Cc1ccc(O)cc1O)c1ccccc1NS(=O)(=O)c1cccs1,0.0,-0.3,/,2.6,/,55.0*,37.9,46.6*
CCCC(NC(=O)C(C)NC(=O)CO/N=C1\C=C2CCC3C4CCC(C(C)=O)[C@@]4(C)CCC3[C@@]2(C)CC1)C(=O)O (some centres undefined),-0.4,-5.4,/,-3.9,/,1.1,/,/
COc1ccc(C(=O)On2c(-c3ccc(Br)cc3)nc3ccccc3c2=O)cc1,3.1,8.9,-18.1,15.3,-0.58,53.8*,31.4,/
CC(C(=O)NC(C)(C)C)N(C(=O)CS(=O)CC(=O)Nc1ccc(F)cc1)C1CCCC1 (centres undefined),2.3,-8.1,/,7.7,/,14.1,/,/
CC1(C)CC(=O)C2=C(C1)NC1=C(C(=O)c3ccccc31)C2c1ccc(Cl)cc1 (centres undefined),21.4,3.2,-1.5,0.1,0.534,57.7*,16.8,/
CCOc1ccc2nc(C)cc(Nc3ccc(N4CCOCC4)cc3)c2c1,-2.1,1.0,-14.3,/,2.11,50.0,18.9,/
